# Scp-1 inhibitor – inhibitors of human Scp-1 phosphatase. Q9GZU7. Recombinant Scp1, phosphopeptide, malachite green phosphate absorbance. inhibition, % at 20 µM. 340,000 tested, 0.88% active. AID 493091;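 active = inhibition above about 50% at 20 µM, limit read from the data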;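 also: plate controls were DMSO wells with enzyme for no effect and wells lacking enzyme for full effect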
# Target sequence (Q9GZU7 76-261 limits assumed): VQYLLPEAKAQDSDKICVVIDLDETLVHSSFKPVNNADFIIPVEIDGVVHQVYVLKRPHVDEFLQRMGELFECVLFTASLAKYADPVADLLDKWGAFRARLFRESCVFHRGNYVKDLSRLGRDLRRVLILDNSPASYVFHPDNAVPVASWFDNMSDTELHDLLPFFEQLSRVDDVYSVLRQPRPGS
#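 Incubation: 45 min enzyme reaction at room temperature / System: truncated SCP-1 phosphatase (76-261aa) / Reagent: Phospho 17-mer peptide substrate / Buffer or medium: Acidic Tris acetate buffer with magnesium and detergent / Signal: absorbance at 630 nm / Doses: one concentration, 20 µM, with 1.0% DMSO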
# SUMO1-SIM PPI – alters human SUMO1 binding to SIM partners | SUMO1 binding to a labelled peptide, TR-FRET, 1 h | inhibition, % at 20 µM | 360,000 tested, 0.33% active | AID 602429; in the data active = inhibition above about 37%
# Target sequence (P63165 whole entry, looked up): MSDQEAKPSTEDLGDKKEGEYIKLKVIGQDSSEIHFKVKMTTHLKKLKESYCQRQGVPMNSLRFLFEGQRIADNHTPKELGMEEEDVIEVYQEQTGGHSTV
# DNMT1 block – inhibitors of human DNMT1. P26358. DNMT1 molecular beacon, Hinp1I cleavage, fluorescence. inhibition (reported as % activation of signal), % at 10 µM. 360,000 tested, 0.83% active. AID 588458; in the data active = inhibition above about 50%
# LMPTP block – blocks human LMPTP phosphatase | inhibition, % at 20 µM | P24666 | AID 651560 | 360,000 tested, 0.22% active | recombinant LMPTP-A, OMFP fluorogenic substrate, fluorescence intensity;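 active = compounds that cut the enzyme signal by at least half of the control window in the single-dose screen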;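 also: plate controls were DMSO wells with enzyme plus substrate for no effect and substrate without enzyme for full effect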
# Target sequence (P24666 whole entry, looked up): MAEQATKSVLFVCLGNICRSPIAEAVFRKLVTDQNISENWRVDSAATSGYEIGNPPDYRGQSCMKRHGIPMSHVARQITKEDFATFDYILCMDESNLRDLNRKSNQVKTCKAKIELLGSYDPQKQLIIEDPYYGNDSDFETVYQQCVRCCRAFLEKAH
#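 Test system – LMPTP-A phosphatase enzyme · Quantity – 0.625 nM LMPTP-A final · Reagent – OMFP substrate, 400 µM final · Dosing – one test concentration per compound, 20 µM, with 3% DMSO overall · Timing – 50 min enzyme reaction at room temperature, protected from light · Detection – fluorescence intensity · Controls – substrate-only low control, DMSO enzyme-plus-substrate high control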
# STEP block – STEP (human) phosphatase inhibition. P54829. recombinant STEP, OMFP fluorogenic substrate, fluorescence. inhibition, % at 20 µM. 360,000 tested, 0.25% active. AID 588621;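 active = inhibition at 20 µM, scaled per plate between control wells, above about 37%, limit read from the data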;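 also: 0% = DMSO with enzyme and substrate and 100% = substrate only without enzyme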
#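 Assay system: isolated STEP enzyme. Buffer or medium: pH 6.0 Bis-Tris with DTT and Tween 20. Also added: fluorogenic phosphatase substrate OMFP at 25 µM final. Dosing: 20 µM, 1% DMSO. Timing: 20 min reaction, room temperature, in the dark. Measured by: fluorescence intensity, excitation 480 nm, emission 540 nm. Evaluation: normalized % inhibition.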
# Scp-1 conf – Scp-1 (human) inhibition, single-dose confirmed. shares compounds with Scp-1 inhibitor. 2,500 tested, 61% active. AID 540281. recombinant SCP-1 catalytic domain, phosphate release, malachite green absorbance. inhibition, % at 20 µM;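 also: plate controls were DMSO with enzyme for no effect and buffer wells lacking enzyme for full effect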
# Scp-1 MG ctr – interferes with malachite green readout, flagging false Scp-1 hits | shares compounds with Scp-1 inhibitor | apparent inhibition (interference), % at 20 µM | 2,500 tested, under 10 active | Colorimetric interference counterscreen, malachite green absorbance 630 nm;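 also: compounds added after enzyme reaction finished so only phosphate colour detection is probed; plate controls were DMSO wells with completed Scp-1 reaction for no effect and substrate wells lacking enzyme for full effect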
# Scp-1 Tm shift – Scp-1 (human) binding by thermal shift. AID 540329. Recombinant SCP1, Sypro Orange thermal shift Tm. 1,500 tested, 25% active. shares compounds with Scp-1 inhibitor. thermal shift relative to vanadate control, % at 40 µM;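 active = substances whose mean melting-temperature shift, as a percentage of the reference inhibitor's shift, reaches about 5.3%, limit read from the data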;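 also: 0% = Tm of DMSO wells and 100% = Tm with sodium orthovanadate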
# An asterisk follows results filed as active; nt = not tested or not shown. Shown are actives, neighbours in structure and some others; about 1.8% of the full set was active somewhere.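 The calls were made as follows, unless noted: active = inhibition of at least 30% at 20 µM; inactive = the rest.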
SMILES,Scp-1 inhibitor,SUMO1-SIM PPI,DNMT1 block,LMPTP block,STEP block,Scp-1 conf,Scp-1 MG ctr,Scp-1 Tm shift
COc1ccc2nc(SCC(=O)NN)cc(C)c2c1,86.9*,-1.7,-14.6,0.5,3.0,-8.4,-11.2,nt
O=C(COC(=O)CNS(=O)(=O)c1ccccc1)Nc1ncc(Cl)cc1Cl,1.1,10.8,3.3,0.1,-3.6,nt,nt,nt
CCOC(=O)CSc1nc(N)nc(C)c1Br,-7.5,3.1,1.4,-0.6,-4.3,nt,nt,nt
Nc1ccc(S(=O)(=O)NCC(=O)OC2CCOC2=O)cc1[N+](=O)[O-] (configuration not stated),54.6*,-23.6,39.4,0.0,3.4,18.9,-15.8,nt
C[C@@H]1CN([C@@H](C)CO)C(=O)c2cc(NC(=O)C3CCCCC3)ccc2O[C@@H](C)CCCCO[C@H]1CN(C)S(=O)(=O)c1ccc(Cl)cc1,nt,-1.5,-9.6,2.2,0.0,nt,nt,nt
COc1ccc(CCn2c(C(C)C)nc3c(c(=O)c4ccccc4n3C)c2=O)cc1,58.5*,11.5,-1.8,4.2,2.2,11.4,5.5,nt
O=C(COc1ccccc1)NS(=O)(=O)c1ccccc1,-8.1,7.0,-1.1,-2.1,-0.7,nt,nt,nt
NC(=O)C1CCN(C(=O)CCc2nc3sc4c(c3c(=O)[nH]2)CCCC4)CC1,58.2*,8.1,35.2,4.8,3.7,62.3*,-13.9,1.7
O=C(CSc1nc2ccccc2c(=O)n1-c1ccccc1)NC(=O)CN1CCCC1=O,58.0*,6.7,31.2,4.2,19.9,38.8*,-10.1,-13.8
Cc1ccc(OCC(=O)Nc2ccc(CN3CCOCC3)cc2)cc1,69.9*,0.6,1.0,-0.1,-0.7,-11.7,-14.8,nt
CS(=O)(=O)c1ccccc1-c1nnc(NC(=O)Cc2ccccc2)o1,8.4,-2.6,5.2,-1.9,3.3,nt,nt,nt
Cc1c(NC(=O)CN2C(=O)NC(C)(c3ccccc3)C2=O)c(=O)n(-c2ccccc2)n1C (configuration not stated),0.7,-1.5,-0.3,-0.1,1.6,-15.7,-18.9,nt
O=C(Nc1nnc([C@H]2C[C@H](O)[C@@H](CO)O2)s1)c1cccc(Oc2ccccc2)c1,nt,2.2,2.5,3.0,-2.3,nt,nt,nt
CCOC(=O)c1cn(CC)c2cc3c(cc2c1=O)OCO3,64.3*,8.3,-2.2,-0.2,-1.4,-11.7,-5.2,nt
CC(=O)c1cccc(NC(=O)Cn2nc(-c3ccc(Cl)cc3)ccc2=O)c1,51.2*,-0.9,0.4,0.2,-1.9,-15.6,-18.3,nt
Cc1ccccc1/C=C/c1cc[n+](C)cc1,58.3*,-16.0,1.0,-0.5,1.7,-12.2,-20.2,nt
CC(C)(C)NC(=O)CN(C(=O)CNS(=O)(=O)c1ccc(Cl)cc1)c1ccc2c(c1)OCCO2,-4.8,-0.3,-0.2,0.3,-3.0,nt,nt,nt
CC1NC(=O)NC1CCCCCC(=O)Nc1ccc(F)cc1 (configuration not stated),13.0,2.3,3.0,0.0,-2.4,-17.5,-14.8,nt
O=C(NC1(O)C(=O)c2ccccc2C1=O)c1ccccc1,-3.6,28.2,34.0,0.8,8.9,nt,nt,nt
CCCN(CCC)Cc1cc(=O)oc2ccc3ccccc3c12,nt,-6.2,6.9,1.6,5.0,nt,nt,nt
C[C@H](CO)N1C[C@H](C)[C@@H](CN(C)S(=O)(=O)c2ccc(F)cc2)Oc2ccc(NC(=O)c3ccncc3)cc2C1=O,59.4*,-5.2,0.3,-2.5,-2.4,6.6,-11.5,nt
O=C1CC(=O)Nc2cc(S(=O)(=O)Nc3cccc(C(F)(F)F)c3)ccc2N1,-4.7,6.7,5.6,-0.8,-2.4,-4.7,-7.3,nt
O=C(Nc1ccc(Br)cn1)c1coc(=O)c(Br)c1,69.1*,-5.5,9.3,-1.8,2.2,25.2,-7.3,nt
CC(=O)c1c(C)[nH]c(C(=O)NCCc2c[nH]c3ccccc23)c1C,-7.7,-0.4,1.3,-0.4,1.4,nt,nt,nt
COc1ccccc1-c1nnc2sc(-c3cnccn3)nn12,70.2*,-7.4,13.4,3.2,1.5,55.9*,-11.2,5.8*

# Screening results (PubChem)
